Screening results as filed in PubChem.
ARFGAP1 inhibitor = inhibitors of rat ARFGAP1 GAP activity, primary screen, biochemical, fluorescence polarization, GDP tracer; Arfgap1-stimulated ARF1 GTP hydrolysis, GDP FP detection; ADP-ribosylation factor GTPase-activating protein 1 (Rattus norvegicus), Q62848; 0.26% of 360,000 active; inhibition, % at 16.5 µM;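 active = inhibition above a per-plate limit, mean inhibition of low control wells plus 3 SD, cut at about 25% in these data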;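 note: 0% = DMSO wells with enzyme and 100% = wells lacking Arfgap1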
Target sequence (Q62848 1-136 limits assumed): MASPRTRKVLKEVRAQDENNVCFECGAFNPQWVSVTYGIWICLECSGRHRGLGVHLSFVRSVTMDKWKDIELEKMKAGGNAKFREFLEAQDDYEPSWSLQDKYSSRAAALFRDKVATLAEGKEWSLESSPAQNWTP
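system = rat Arfgap1 catalytic domain, aa 1-136 | technique = FP, GDP Alexa 633 tracer displaced from anti-GDP antibody, 620/688 nm | compound = one concentration, 16.5 µM, DMSO 1.26% | medium = HEPES-based buffer, pH 7.5 | timing = compound-enzyme preincubation 20 min, reaction 120 min, detection 60 min, 25 °C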
pPAFAH FP inh = pPAFAH enzyme inhibitors, primary screen, biochemical, fluorescence polarization, human; Platelet-activating factor acetylhydrolase (Homo sapiens), Q13093; recombinant pPAFAH, FP-rhodamine probe fluorescence polarization; inhibition, % at 3.39 µM; 1.5% of 330,000 active;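 active = inhibition above the mean inhibition across the screen plus 3 SD, cut at about 25% in these data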;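 note: inhibitors block binding of the rhodamine activity-based probe so polarization drops; 0% = enzyme with DMSO and 100% = wells lacking pPAFAH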
PAFAH1B3 FP inh = PAFAH1B3 enzyme inhibitors, primary screen, biochemical, fluorescence polarization, human; inhibition, % at 3.39 µM; recombinant PAFAH1B3, FP-rhodamine probe; 0.28% of 340,000 active;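 active = inhibition above the screen-wide average of all tested compounds plus 3 SD, cut at about 25% in these data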;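 note: 0% = enzyme with DMSO only and 100% = wells lacking PAFAH1B3 protein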
Target sequence (Q15102 whole entry, looked up): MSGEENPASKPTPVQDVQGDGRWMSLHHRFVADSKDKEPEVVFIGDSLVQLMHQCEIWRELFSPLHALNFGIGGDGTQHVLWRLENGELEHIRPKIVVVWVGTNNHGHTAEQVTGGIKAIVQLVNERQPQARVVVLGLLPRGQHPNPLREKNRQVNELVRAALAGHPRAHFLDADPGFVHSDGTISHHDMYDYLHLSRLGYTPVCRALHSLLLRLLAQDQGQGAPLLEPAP
ASAP1 inh = inhibitors of human ASAP1 ArfGAP activity, primary screen, biochemical, fluorescence polarization; AID 624377, 2012; inhibition, % at 16.5 µM; ASAP1-stimulated ARF1 GTP hydrolysis, GDP FP detection; 0.19% of 360,000 active; in the data active = inhibition above about 25%;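 note: 0% = vehicle with enzyme and substrate and 100% = no enzyme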
PAFAH1B2 FP inh = PAFAH1B2 enzyme inhibitors, primary screen, biochemical, fluorescence polarization, human | AID 492953, 2010 | recombinant PAFAH1B2, FP-rhodamine activity probe | 1.2% of 340,000 active | inhibition, % at 3.39 µM;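 active = inhibition above the mean of all tested compounds plus 3 SD, cut at about 24% in these data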;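 note: 0% = enzyme with DMSO and 100% = wells lacking PAFAH1B2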
Target sequence (P68402 whole entry, looked up): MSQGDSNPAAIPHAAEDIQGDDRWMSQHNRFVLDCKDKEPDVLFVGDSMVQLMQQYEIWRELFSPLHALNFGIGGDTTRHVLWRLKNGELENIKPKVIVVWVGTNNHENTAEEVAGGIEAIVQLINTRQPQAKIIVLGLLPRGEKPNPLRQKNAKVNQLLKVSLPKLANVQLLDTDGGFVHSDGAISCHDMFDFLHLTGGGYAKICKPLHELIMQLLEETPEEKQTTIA
PAFAH2 FP inh = PAFAH2 enzyme inhibitors, primary screen, biochemical, fluorescence polarization, human; Platelet-activating factor acetylhydrolase 2, cytoplasmic (Homo sapiens), Q99487; recombinant PAFAH2, FP-rhodamine activity probe; inhibition, % at 3.39 µM; 0.99% of 340,000 active;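 active = inhibition above the mean over all tested compounds plus 3 SD, cut at about 30% in these data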;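 note: inhibitors block probe labeling of enzyme so polarization drops; 0% = enzyme with DMSO and 100% = wells lacking PAFAH2 protein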
pPAFAH FP conf = pPAFAH (PLA2G7) enzyme inhibitors, confirmation, biochemical, fluorescence polarization, human | 72% of 2,300 active | recombinant pPAFAH, FP-Rh probe fluorescence polarization | shares compounds with pPAFAH FP inh | AID 463230, 2010 | inhibition, % at 3.39 µM;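 active = mean inhibition of the triplicate above the hit cutoff set for the earlier primary screen, cut at about 25% in these data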;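 note: 0% = enzyme with DMSO and 100% = wells lacking pPAFAH enzyme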
PAFAH2 confirm = PAFAH2 enzyme inhibitors, confirmation, biochemical, fluorescence polarization, human; shares compounds with PAFAH2 FP inh; recombinant PAFAH2, FP-rhodamine activity probe; inhibition, % at 3.39 µM; 65% of 2,300 active; AID 493030, 2011;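 active = mean inhibition over three repeats above a set limit taken from the earlier primary screen, cut at about 30% in these data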;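 note: inhibitor blocks binding of rhodamine activity probe so polarization falls; 0% = enzyme with DMSO and 100% = wells lacking PAFAH2 protein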
* marks the source's active call; other numbers are inactive results; . = no result shown. This is a sample that favours compounds with a hit; in the whole collection about 2.7% have one here.

SMILES | ARFGAP1 inhibitor | pPAFAH FP inh | PAFAH1B3 FP inh | ASAP1 inh | PAFAH1B2 FP inh | PAFAH2 FP inh | pPAFAH FP conf | PAFAH2 confirm
COC(=O)C1=C(c2ccc(OCc3ccccc3)cc2)C[C@@H]2CC[C@H]1N2C(=O)NCc1ccc2c(c1)OCO2 | -14 | . | . | 3 | . | . | . | .
Cc1cc(/C=C2\C(=O)NC(=O)N(c3ccc(Cl)cc3)C2=O)c(C)n1-c1sc2c(c1C#N)CCCC2 | -10 | 13 | 4 | -7 | 3 | 33* | . | 18
O=C(COC(=O)Cc1ccccc1)Nc1ccc(SC(F)F)cc1 | 2 | 36* | 18 | -6 | 2 | 2 | 29* | .
Cc1cc(C(=O)OCC(=O)Nc2cccc(F)c2)c(C)n1C1CC1 | -9 | 6 | 9 | 2 | 1 | 65* | . | 51*
Cc1ccc(-n2c(C)cc(/C=C3/C(=O)NC(=O)N(Cc4ccco4)C3=O)c2C)cc1 | -5 | 11 | 1 | 2 | -3 | 6 | . | .
COc1ccc(C(O)P(=O)(Oc2ccccc2)Oc2ccccc2)cc1 (stereo not drawn) | -4 | -2 | 5 | -2 | -1 | 33* | . | 18
Cn1cc(C(=O)OCC(=O)NC2(C#N)CCCCC2)c2ccccc21 | 22 | . | 6 | -2 | 6 | 81* | . | 81*
O=C(c1cccs1)c1cn(Cc2ccccc2Cl)c2ccccc12 | -3 | 71* | -6 | -3 | -5 | -9 | 71* | .
CC1(C)CC2CCC(O)C2C(CCO)N1 (stereo not drawn) | 3 | . | -3 | 4 | 6 | 6 | . | .
Cc1cc(C(=O)OCC(=O)Nc2ccc(F)cc2)c(C)n1C1CC1 | -7 | 7 | 5 | -4 | 0 | 43* | . | 25
COc1ccccc1NC(=O)COC(=O)c1cc(C)n(C2CC2)c1C | -2 | 3 | 2 | 5 | 2 | 4 | . | .
CCN(CCO)c1ccc(N=Cc2c(O)n(C)c(=S)[nH]c2=O)cc1 | -1 | 37* | . | 4 | . | . | 3 | .
CCSc1nnc([C@@H](N)Cc2ccccc2)o1 | 5 | 2 | 1 | 1 | 7 | -6 | . | .
O=C1C(=O)c2ccccc2-c2ccccc21 | -9 | 7 | 71* | -18 | 43* | 58* | . | .
CCC(C)N1C(=O)/C(=C\c2cc3c4c(c2)CCCN4CCC3)C(=O)NC1=S (stereo not drawn) | -6 | 3 | -5 | 3 | 11 | 36* | . | 20
CCc1ccc(N2C(=O)NC(=O)/C(=C\c3cccn3CCOc3ccc(C(C)C)cc3)C2=O)cc1 | -9 | 2 | 3 | -9 | 16 | 20 | . | .
CCS(=O)(=O)Nc1cccc(C(=C2CCCCC2)c2cnc[nH]2)c1 | 8 | 4 | 10 | 10 | 4 | 1 | . | .
Cc1ccccc1-n1c(O)c(/C=N/NC(=O)c2ccccc2O)c(=O)[nH]c1=S | -4 | 7 | 7 | 9 | 1 | 12 | . | .
Oc1c(Cl)cccc1Cc1cc(Cl)cc(Cl)c1O | 6 | . | 6 | -6 | 5 | 37* | . | 25
C#C[C@]1(O)CC[C@H]2[C@@H]3CCC4=Cc5nc6nc7ccccc7n6cc5C[C@]4(C)[C@H]3CC[C@@]21C | 0 | -3 | -1 | 16 | -4 | 0 | . | .
Cc1ccccc1-n1c(C)cc(/C=C2/C(=O)NC(=O)N(Cc3ccco3)C2=O)c1C | -2 | 6 | 15 | 7 | 3 | 42* | . | 46*
COc1ccc(/C=C/C(=O)NC(=S)N2C[C@H]3C[C@H](C2)c2cccc(=O)n2C3)cc1 | -10 | 5 | 1 | -2 | 3 | 1 | . | .
C=CCOC(=O)C1C(C(=O)O)C2(Cl)C(Cl)=C(Cl)C1(Cl)C2(Cl)Cl (stereo not drawn) | -9 | . | 8 | 6 | 21 | 31* | . | 21
C[n+]1c2ccccc2nc2ccc(NCCO)cc21 | -3 | 72* | 82* | -10 | 72* | 83* | 58* | .
O=P(Oc1ccccc1)(Oc1ccccc1)C(O)c1ccc(Cl)cc1 (stereo not drawn) | -3 | 8 | 3 | -12 | 2 | 14 | . | .
SMILES | ARFGAP1 inhibitor | pPAFAH FP inh | PAFAH1B3 FP inh | ASAP1 inh | PAFAH1B2 FP inh | PAFAH2 FP inh | pPAFAH FP conf | PAFAH2 confirm
COC(=O)C1=C(c2cc3ccccc3o2)C[C@@H]2CC[C@H]1N2C(=O)NCc1ccc(C(F)(F)F)cc1 | -4 | 1 | 6 | 1 | 7 | 0 | . | .
COc1ccc(/C=C2\C(=O)NC(=S)N(C)C2=O)cc1C | -17 | 0 | 4 | -7 | 3 | 35* | . | 0
COc1ccc(OC)c(N2C(=O)NC(=O)/C(=C/c3ccc([N+](=O)[O-])s3)C2=O)c1 | -12 | 62* | 69* | -8 | 55* | 66* | 58* | .
O=c1[nH]c(=S)n(-c2ccccc2)c(O)c1/C=N/N1CCOCC1 | 0 | -3 | 7 | -1 | -7 | -8 | . | .
CCc1cc(=O)oc2cc(OCC(=O)N3C[C@H]4C[C@@H](C3)c3cccc(=O)n3C4)c(Cl)cc12 | 1 | 1 | 8 | 3 | 4 | 6 | . | .
c1cncc(C2CCCCN2)c1 (stereo not drawn) | 1 | -1 | 4 | 9 | 0 | 0 | . | .
O=C(C1CC(c2ccc(F)cc2)=NO1)N1CCC2(CC1)OCCO2 (stereo not drawn) | 0 | 12 | 1 | -9 | 3 | -6 | . | .
O=C(C1CC(c2ccc(Cl)c(Cl)c2)=NO1)N1CCC2(CC1)OCCO2 (stereo not drawn) | 11 | 61* | 2 | -4 | 3 | 41* | 50* | .
Cc1ccsc1/C=C1\C(=O)NC(=S)N(C)C1=O | 3 | 3 | 0 | 1 | 3 | 1 | . | .
Cn1cc(C(=O)OCC(=O)NC2(C#N)CCCC2)c2ccccc21 | -4 | 10 | 3 | 0 | 0 | 65* | . | 49*
Cc1ccc(-c2cc(-c3ccccc3)cc(-c3ccccc3)[n+]2-c2ccc(C(=O)O)cc2)cc1 | 6 | 38* | 6 | -1 | 9 | 10 | 0 | .
COc1cc(/C=C2\C(=O)NC(=O)N(c3ccccc3)C2=O)cc(OC)c1O | 13 | 3 | 10 | 4 | 5 | -1 | . | .
CC(C)NC(=O)Cn1cc(C(=O)c2ccccc2F)c2ccccc21 | -2 | 0 | -6 | 2 | 1 | -9 | . | .
CCN(CC)c1ccc(N=Cc2c(O)n(Cc3ccco3)c(=O)[nH]c2=O)cc1 | 0 | 46* | 7 | -3 | 3 | 10 | 0 | .
